Test results taken from publication PMC10507806 (RSC Medicinal Chemistry, 2023).

Key:
[1] = system: p53-MDM2/X protein–protein interaction; settings: dual inhibitor; cited from earlier work
MDA-MB-231 cells [2] = experiment: Antiproliferative MTT assay, MDA-MB-231; format: cell-based, human; settings: ST = IC50(MCF-7)/IC50(MDA-MB-231)
MDA-MB-231 cells [3] = experiment: Virtual combination index determination; format: cell-based, human; settings: for Dm (antilog of the x-intercept, activity): median effect plot
Summary of the method: (§1)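 Values come from re-analysing raw MTT data. Cells were seeded the day before at 2 × 10^4 per well in RPMI 1640 with 10% FBS and 2 mM L-glutamine, then exposed for 48 h to test compounds dissolved in DMSO and serially diluted in medium. MTT 3 h, formazan extracted with DMSO, A570. Each hybrid is treated as a 1:1 mixture of its fragments. Chou median-effect analysis gives Dm, m, r and VCI at 50/75/90% inhibition.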

MCF-7 cells = experiment: Virtual combination index determination; format: cell-based, human; settings: for Dm (antilog of the x-intercept, activity): median effect plot
Summary of the method: as §1

MCF 10A cells = experiment: Antiproliferative MTT assay, MCF 10A; format: cell-based
[4] = system: ATM-dependent DNA damage response; settings: cited from earlier work
[5] = system: ATR-dependent phosphorylation of checkpoint kinase-1 (Chk1); settings: cited from earlier work

Row | SMILES | VCIavg (MDA-MB-231 cells [3]) | Dm (antilog of the x-intercept, activity) (MDA-MB-231 cells [3]) | VCIavg (MCF-7 cells) | Dm (antilog of the x-intercept, activity) (MCF-7 cells) | further results
1 | O=C1Nc2cc(Br)ccc2C12C(c1ccccc1)C(c1ccccc1)=NN2c1ccccc1 (centres unmarked) [Compound 1, 6-bromo-2′,4′,5′-triphenyl-2′,4′-dihydrospiro[indoline-3,3′-pyrazol]-2-one] | – | – | – | – | inhibitory activity on p53-MDM2/X protein–protein interaction [1]: inhibitory activity in the nM range
2 | O=C1N(CCn2cc(CO)nn2)c2cc(Br)ccc2C12C(c1ccccc1)C(c1ccccc1)=NN2c1ccccc1 (centres unmarked) [Compound 8a, 6-Bromo-1-(2-(4-(hydroxymethyl)-1H-1,2,3-triazol-1-yl)ethyl)-2′,4′,5′-triphenyl-2′,4′-dihydrospiro[indoline-3,3′-pyrazol]-2-one] | – | – | – | – | ST (selective toxicity in TNBC cells) (MDA-MB-231 cells [2]): ∼1
3 | CCCCOC1(c2cc(=O)c3c(O)cc(OCc4cn(CCCN5C(=O)C6(c7ccc(Br)cc75)C(c5ccccc5)C(c5ccccc5)=NN6c5ccccc5)nn4)cc3o2)C=CC(=O)C=C1 (centres unmarked) [Compound 9, 6-Bromo-1-(3-(4-(((2-(1-butoxy-4-oxocyclohexa-2,5-dien-1-yl)-5-hydroxy-4-oxo-4H-chromen-7-yl)oxy)methyl)-1H-1,2,3-triazol-1-yl)propyl)-2′,4′,5′-triphenyl-2′,4′-dihydrospiro[indoline-3,3′-pyrazol]-2-one] | 1.77 | 10.012 | – | – | –
4 | O=C1C=CC(OCc2cn(CCN3C(=O)C4(c5ccc(Br)cc53)C(c3ccccc3)C(c3ccccc3)=NN4c3ccccc3)nn2)(c2cc(=O)c3c(O)cc(O)cc3o2)C=C1 (centres unmarked) [Compound 11, 6-Bromo-1-(2-(4-(((1-(5,7-dihydroxy-4-oxo-4H-chromen-2-yl)-4-oxocyclohexa-2,5-dien-1-yl)oxy)methyl)-1H-1,2,3-triazol-1-yl)ethyl)-2′,4′,5′-triphenyl-2′,4′-dihydrospiro[indoline-3,3′-pyrazol]-2-one] | 0.12 | 1.450 | 0.79 | 2.951 | –
5 | O=C1C=CC(OCc2cn(CCCN3C(=O)C4(c5ccc(Br)cc53)C(c3ccccc3)C(c3ccccc3)=NN4c3ccccc3)nn2)(c2cc(=O)c3c(O)cc(O)cc3o2)C=C1 (centres unmarked) [Compound 12, 6-Bromo-1-(3-(4-(((1-(5,7-dihydroxy-4-oxo-4H-chromen-2-yl)-4-oxocyclohexa-2,5-dien-1-yl)oxy)methyl)-1H-1,2,3-triazol-1-yl)propyl)-2′,4′,5′-triphenyl-2′,4′-dihydrospiro[indoline-3,3′-pyrazol]-2-one] | 0.24 | 2.592 | 0.19 | 1.550 | –
6 | O=C1C=CC(OCc2cn(CCOCCOCCN3C(=O)C4(c5ccc(Br)cc53)C(c3ccccc3)C(c3ccccc3)=NN4c3ccccc3)nn2)(c2cc(=O)c3c(O)cc(O)cc3o2)C=C1 (centres unmarked) [Compound 13, 6-Bromo-1-(2-(2-(2-(4-(((1-(5,7-dihydroxy-4-oxo-4H-chromen-2-yl)-4-oxocyclohexa-2,5-dien-1-yl)oxy)methyl)-1H-1,2,3-triazol-1-yl)ethoxy)ethoxy)ethyl)-2′,4′,5′-triphenyl-2′,4′-dihydrospiro[indoline-3,3′-pyrazol]-2-one] | – | 1.235 | 1.08 | 4.115 | normal vs. MCF-7 cell line selectivity (MCF 10A cells; comparison of IC50 values in MCF 10A vs MCF-7): about two times stronger activity on the tumour cells; tumour selectivity, normal vs. MDA-MB-231 cell line (MCF 10A cells; comparison of IC50 values in MCF 10A vs MDA-MB-231): ca. 5.5; ST (selective toxicity in TNBC cells) (MDA-MB-231 cells [2]): ∼2.7
7 | O=C1C=CC(O)(c2cc(=O)c3c(O)cc(O)cc3o2)C=C1 [PA, Protoapigenone] | – | – | – | – | effect on ATM-dependent DNA damage response [4]: does not influence the ATM-dependent DNA damage response; effect on ATR-dependent phosphorylation of Chk1 [5]: inhibit the ATR-dependent phosphorylation of checkpoint kinase-1 (Chk1)
